According to ChEMBL document CHEMBL4052722, “Virtual screening, synthesis and biological evaluation of DNA intercalating antiviral agents” (Bioorg Med Chem Lett, 2017):

Assays:
[1] = Cytotoxicity against African green monkey CV1 cells assessed as cell viability at 0.1 to 100 uM preincubated for 4 hrs measured after 24 hrs by MTT assay relative to control; assay type: cell-based, CV-1; settings: chlorocebus aethiops, read-out: Activity
Outline: (§1)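 CV-1 cells were exposed to test samples at 0.1, 10 and 100 μM. Viability was read by MTT assay.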

[2] = Cytotoxicity against African green monkey CV1 cells assessed as reduction in cell viability preincubated for 4 hrs measured after 24 hrs by MTT assay relative to control; assay type: cell-based, CV-1; settings: chlorocebus aethiops; outline: as §1
Bos taurus = species on record: Bos taurus; experiment: Displacement of ethidium bromide from calf thymus DNA by fluorescence binding assay
[3] = test system: Vesicular stomatitis virus; experiment: Antiviral activity against Vesicular stomatitis virus at 0.2 to 620 uM after 24 hrs post infection relative to control; assay type: functional

Compound	viability at 24 h, up to 100 µM [1]	CC50 at 24 h [2]	log Ka (Bos taurus)	Activity [3]
CCN(CC)CCNCCn1c2ccccc2c2nc3ccccc3nc21	99%	> 100 µM	6.82	73%
CCN(CC)CCNC(=O)Cn1c2ccccc2c2nc3ccccc3nc21	100%	> 100 µM	5.03	75%
c1ccc2nc3c(nc2c1)c1ccccc1n3CCNCCN1CCCCC1	113%	> 100 µM	6.85	52%
CC1CCN(CC(=O)NN2C(=O)c3cccc4cccc(c34)C2=O)CC1	104%	> 100 µM	5.73	
O=C(Cn1c2ccccc2c2nc3ccccc3nc21)OCCN1CCCCC1	102%	> 100 µM	5.39	50%
CCN(CC)CCNC(=O)CCCn1c2ccccc2c2nc3ccccc3nc21	88%	100 µM	5.25	
CN(C)CCNC(=O)Cn1c2ccccc2c2nc3ccccc3nc21	94%	> 100 µM	5.38	82%
CN(C)CCOC(=O)CCCn1c2ccccc2c2nc3ccccc3nc21	94%	100 µM	5.56	75%
CC(O)N(C)CCn1c2ccccc2c2nc3ccccc3nc21 (configuration not stated)	78%	100 µM		
CCCCN(C)CCn1c2ccccc2c2nc3ccccc3nc21	92%	> 100 µM	5.93	75%
CN(C)CCCNC(=O)CCCn1c2ccccc2c2nc3ccccc3nc21	96%	> 100 µM	5.09	
CCN(CC)CCn1c2ccc(OC)cc2c2nc3ccccc3nc21	60%	100 µM		
CCN(CCO)CCN1C(=O)c2cccc3cccc(c23)C1=O	79%	100 µM		
O=C(CCCn1c2ccccc2c2nc3ccccc3nc21)NCCN1CCCCC1	93%	100 µM	4.98	
CCCCN(CCO)CCN1C(=O)c2cccc3cccc(c23)C1=O	70%	> 100 µM		
Cc1ccc2c(c1)c1nc3ccccc3nc1n2CCN1CCN(C)CC1	87%	100 µM		
CN1CCN(CCN2C(=O)c3cccc4cccc(c34)C2=O)CC1	65%	100 µM		
O=C(CCCn1c2ccccc2c2nc3ccccc3nc21)NCCN1CCOCC1	95%	> 100 µM	4.91	

Compound	viability at 24 h, up to 100 µM [1]	CC50 at 24 h [2]	log Ka (Bos taurus)	Activity [3]
CN(C)CCCOC(=O)Cn1c2ccccc2c2nc3ccccc3nc21	87%	100 µM	5.28	100%
COC(=O)CN1CCN(CCN2C(=O)c3cccc4cccc(c34)C2=O)CC1	78%	> 100 µM		
CC1CCN(CCn2c3ccccc3c3nc4ccccc4nc32)CC1			5.98	90%
O=C(CCCN1C(=O)c2cccc3cccc(c23)C1=O)NCCCN1CCOCC1			5.07	30%
CC1CCN(CCCCn2c3ccccc3c3nc4ccccc4nc32)CC1			5.8	20%
c1ccc2nc3c(nc2c1)c1ccccc1n3CCN1CCCCC1			6.01	90%
c1ccc2nc3c(nc2c1)c1ccccc1n3CCNCCN1CCOCC1			6.17	40%
CC1CCCCN1CCCn1c2ccccc2c2nc3ccccc3nc21 (configuration not stated)			6.28	56%
O=C(CN1CCCCCC1)NN1C(=O)c2cccc3cccc(c23)C1=O	97%	> 100 µM	5.53	
c1ccc2nc3c(nc2c1)c1ccccc1n3CCCCCN1CCOCC1			5.73	77%
CCN(CC)CCN1C(=O)/C(=N\NC(=O)CCN2CCCCC2)c2ccccc21			5.39	100%
CN(C)CCCCCn1c2ccccc2c2nc3ccccc3nc21			5.66	68%
CN1CCN(CCCCn2c3ccccc3c3nc4ccccc4nc32)CC1			6.04	10%
CCN(CC)CCOC(=O)CCCn1c2ccccc2c2nc3ccccc3nc21			5.45	0%
CCN(CC)CCCNC(=O)Cn1c2ccccc2c2nc3ccccc3nc21	88%	100 µM	4.93	85%
CCN(CC)CCCC(C)N1C(=O)c2cccc3cccc(c23)C1=O (configuration not stated)	86%	50 µM	5.5	
O=C(CCN1C(=O)c2cccc3cccc(c23)C1=O)NCCN1CCOCC1			5.78	5%
CC1CCCCN1CCn1c2ccccc2c2nc3ccccc3nc21 (configuration not stated)			5.19	90%
